Values after ≈ are worked out from the molar mass of the structure shown.

In one assay the test system is Haemophilus influenzae. Put plainly: Antibacterial activity against Haemophilus influenzae SR27914 clinical isolate assessed as growth inhibition by CLSI broth microdilution method. It is filed as functional. In short, it runs like this:
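MIC by CLSI broth microdilution using Haemophilus test medium.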
For orientation: Dilution methods test growth across graded concentrations, often in twofold steps.
In the case of `O=C1O[C@@H](Cn2ccnn2)CN1c1cc(F)c(N2CCNOCC2)c(F)c1`, the MIC was 8 µg/mL (≈ 21 µM).

Consider `O=C1O[C@@H](CNc2ccon2)CN1c1cc(F)c(N2CCNOCC2)c(F)c1`, for which the MIC was determined as 16 µg/mL (≈ 40.5 µM).

As to `CC(=O)NC[C@H]1CN(c2ccc(N3CCNN(C(=O)CO)CC3)c(F)c2)C(=O)O1`, the MIC was found to be 16 µg/mL (≈ 39.1 µM).

Turning to `CC(=O)NC[C@H]1CN(c2cc(F)c(N3CCNN(C(=O)CO)CC3)c(F)c2)C(=O)O1`, the MIC came out at 8 µg/mL (≈ 18.7 µM).

Regarding `CC(=O)NC[C@H]1CN(c2cc(F)c(N3CCON(C(=O)CO)CC3)c(F)c2)C(=O)O1`, the MIC came to 16 µg/mL (≈ 37.3 µM).

For `CC(=O)NC[C@H]1CN(c2cc(F)c(N3CCNOCC3)c(F)c2)C(=O)O1`, the MIC came out at 16 µg/mL (≈ 43.2 µM).

In the case of `CC(=S)NC[C@H]1CN(c2cc(F)c(N3CCNOCC3)c(F)c2)C(=O)O1`, the MIC is 2 µg/mL (≈ 5.18 µM).

As to `COC(=S)NC[C@H]1CN(c2cc(F)c(N3CCNOCC3)c(F)c2)C(=O)O1`, the MIC was 8 µg/mL (≈ 19.9 µM).

Another assay concerns Streptococcus pneumoniae. Put plainly: Antibacterial activity against Streptococcus pneumoniae SR26207 clinical isolate assessed as growth inhibition by CLSI broth microdilution method. It counts as functional. The method, boiled down: (§1)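 MIC by CLSI broth microdilution in cation-adjusted Mueller-Hinton broth; S. pneumoniae medium supplemented with 5% lysed horse blood.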
Consider `O=C1O[C@@H](Cn2ccnn2)CN1c1cc(F)c(N2CCNOCC2)c(F)c1`, for which the MIC was found to be 0.5 µg/mL (≈ 1.31 µM).

Consider `O=C1O[C@@H](CNc2ccon2)CN1c1cc(F)c(N2CCNOCC2)c(F)c1`, for which the MIC came to 0.125 µg/mL (≈ 0.316 µM).

For `CC(=O)NC[C@H]1CN(c2ccc(N3CCNN(C(=O)CO)CC3)c(F)c2)C(=O)O1`, the MIC stood at 1 µg/mL (≈ 2.44 µM).

As for `CC(=O)NC[C@H]1CN(c2cc(F)c(N3CCNN(C(=O)CO)CC3)c(F)c2)C(=O)O1`, the MIC was found to be 0.25 µg/mL (≈ 0.585 µM).

Take `CC(=O)NC[C@H]1CN(c2cc(F)c(N3CCON(C(=O)CO)CC3)c(F)c2)C(=O)O1`: the MIC turned out to be 1 µg/mL (≈ 2.33 µM).

As to `CC(=O)NC[C@H]1CN(c2cc(F)c(N3CCNOCC3)c(F)c2)C(=O)O1`, the MIC is 0.25 µg/mL (≈ 0.675 µM).

For `CC(=S)NC[C@H]1CN(c2cc(F)c(N3CCNOCC3)c(F)c2)C(=O)O1`, the MIC came out at 0.063 µg/mL (≈ 0.163 µM).

For `COC(=S)NC[C@H]1CN(c2cc(F)c(N3CCNOCC3)c(F)c2)C(=O)O1`, the MIC is 0.125 µg/mL (≈ 0.311 µM).

In a further assay the test system is Moraxella catarrhalis. Briefly: Antibacterial activity against Moraxella catarrhalis SR26840 clinical isolate assessed as growth inhibition by CLSI broth microdilution method. It is filed as functional. In short, it runs like this: as §1
On to `O=C1O[C@@H](Cn2ccnn2)CN1c1cc(F)c(N2CCNOCC2)c(F)c1`, for which the MIC came to 4 µg/mL (≈ 10.5 µM).

Regarding `O=C1O[C@@H](CNc2ccon2)CN1c1cc(F)c(N2CCNOCC2)c(F)c1`, the MIC is 4 µg/mL (≈ 10.1 µM).

Take `CC(=O)NC[C@H]1CN(c2ccc(N3CCNN(C(=O)CO)CC3)c(F)c2)C(=O)O1`: the MIC came to 8 µg/mL (≈ 19.5 µM).

As to `CC(=O)NC[C@H]1CN(c2cc(F)c(N3CCNN(C(=O)CO)CC3)c(F)c2)C(=O)O1`, the MIC turned out to be 4 µg/mL (≈ 9.36 µM).

For `CC(=O)NC[C@H]1CN(c2cc(F)c(N3CCON(C(=O)CO)CC3)c(F)c2)C(=O)O1`, the MIC amounted to 8 µg/mL (≈ 18.7 µM).

Turning to `CC(=O)NC[C@H]1CN(c2cc(F)c(N3CCNOCC3)c(F)c2)C(=O)O1`, the MIC worked out at 4 µg/mL (≈ 10.8 µM).

For `CC(=S)NC[C@H]1CN(c2cc(F)c(N3CCNOCC3)c(F)c2)C(=O)O1`, the MIC was 1 µg/mL (≈ 2.59 µM).

With `COC(=S)NC[C@H]1CN(c2cc(F)c(N3CCNOCC3)c(F)c2)C(=O)O1`, the MIC amounted to 1 µg/mL (≈ 2.48 µM).

A further assay concerns Enterococcus faecium. Put plainly: Antibacterial activity against Enterococcus faecium SR7940 clinical isolate assessed as growth inhibition by CLSI broth microdilution method. It counts as functional. The method, boiled down:
as §1
As for `O=C1O[C@@H](Cn2ccnn2)CN1c1cc(F)c(N2CCNOCC2)c(F)c1`, the MIC came to 1 µg/mL (≈ 2.63 µM).

For the compound `O=C1O[C@@H](CNc2ccon2)CN1c1cc(F)c(N2CCNOCC2)c(F)c1`, the MIC is 1 µg/mL (≈ 2.53 µM).

In the case of `CC(=O)NC[C@H]1CN(c2ccc(N3CCNN(C(=O)CO)CC3)c(F)c2)C(=O)O1`, the MIC was 4 µg/mL (≈ 9.77 µM).

As for `CC(=O)NC[C@H]1CN(c2cc(F)c(N3CCNN(C(=O)CO)CC3)c(F)c2)C(=O)O1`, the MIC worked out at 4 µg/mL (≈ 9.36 µM).

Take `CC(=O)NC[C@H]1CN(c2cc(F)c(N3CCON(C(=O)CO)CC3)c(F)c2)C(=O)O1`: the MIC came to 2 µg/mL (≈ 4.67 µM).

`CC(=O)NC[C@H]1CN(c2cc(F)c(N3CCNOCC3)c(F)c2)C(=O)O1`: the MIC stood at 1 µg/mL (≈ 2.7 µM).

For `CC(=S)NC[C@H]1CN(c2cc(F)c(N3CCNOCC3)c(F)c2)C(=O)O1`, the MIC stood at 0.125 µg/mL (≈ 0.323 µM).

As for `COC(=S)NC[C@H]1CN(c2cc(F)c(N3CCNOCC3)c(F)c2)C(=O)O1`, the MIC was found to be 0.25 µg/mL (≈ 0.621 µM).

The test system of a further assay is Enterococcus faecalis. Briefly: Antibacterial activity against Enterococcus faecalis SR1004 clinical isolate assessed as growth inhibition by CLSI broth microdilution method. It is filed as functional. In short, it runs like this: as §1
With `O=C1O[C@@H](Cn2ccnn2)CN1c1cc(F)c(N2CCNOCC2)c(F)c1`, the MIC is 2 µg/mL (≈ 5.26 µM).

As for `O=C1O[C@@H](CNc2ccon2)CN1c1cc(F)c(N2CCNOCC2)c(F)c1`, the MIC was 0.5 µg/mL (≈ 1.26 µM).

With `CC(=O)NC[C@H]1CN(c2ccc(N3CCNN(C(=O)CO)CC3)c(F)c2)C(=O)O1`, the MIC came out at 2 µg/mL (≈ 4.88 µM).

Turning to `CC(=O)NC[C@H]1CN(c2cc(F)c(N3CCNN(C(=O)CO)CC3)c(F)c2)C(=O)O1`, the MIC was found to be 2 µg/mL (≈ 4.68 µM).

For the compound `CC(=O)NC[C@H]1CN(c2cc(F)c(N3CCON(C(=O)CO)CC3)c(F)c2)C(=O)O1`, the MIC came out at 4 µg/mL (≈ 9.34 µM).

Regarding `CC(=O)NC[C@H]1CN(c2cc(F)c(N3CCNOCC3)c(F)c2)C(=O)O1`, the MIC worked out at 2 µg/mL (≈ 5.4 µM).

As for `CC(=S)NC[C@H]1CN(c2cc(F)c(N3CCNOCC3)c(F)c2)C(=O)O1`, the MIC is 0.25 µg/mL (≈ 0.647 µM).

As for `COC(=S)NC[C@H]1CN(c2cc(F)c(N3CCNOCC3)c(F)c2)C(=O)O1`, the MIC came out at 0.5 µg/mL (≈ 1.24 µM).

For a further assay, the system named is Staphylococcus aureus. Briefly: Antibacterial activity against linezolid-resistant Staphylococcus aureus NRS271 assessed as growth inhibition by CLSI broth microdilution method. It is filed as functional. The method, boiled down:
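MIC by CLSI broth microdilution in cation-adjusted Mueller-Hinton broth. Lowest concentration inhibiting growth taken as MIC.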
Take `O=C1O[C@@H](Cn2ccnn2)CN1c1cc(F)c(N2CCNOCC2)c(F)c1`: the MIC came out at 16 µg/mL (≈ 42.1 µM).

As to `O=C1O[C@@H](CNc2ccon2)CN1c1cc(F)c(N2CCNOCC2)c(F)c1`, the MIC came out at 16 µg/mL (≈ 40.5 µM).

Take `CC(=O)NC[C@H]1CN(c2ccc(N3CCNN(C(=O)CO)CC3)c(F)c2)C(=O)O1`: the MIC was determined as 64 µg/mL (≈ 156 µM).

As to `CC(=O)NC[C@H]1CN(c2cc(F)c(N3CCNN(C(=O)CO)CC3)c(F)c2)C(=O)O1`, the MIC stood at 16 µg/mL (≈ 37.4 µM).

Take `CC(=O)NC[C@H]1CN(c2cc(F)c(N3CCON(C(=O)CO)CC3)c(F)c2)C(=O)O1`: the MIC was 32 µg/mL (≈ 74.7 µM).

Consider `CC(=O)NC[C@H]1CN(c2cc(F)c(N3CCNOCC3)c(F)c2)C(=O)O1`, for which the MIC is 16 µg/mL (≈ 43.2 µM).

Turning to `CC(=S)NC[C@H]1CN(c2cc(F)c(N3CCNOCC3)c(F)c2)C(=O)O1`, the MIC stood at 4 µg/mL (≈ 10.4 µM).

As for `COC(=S)NC[C@H]1CN(c2cc(F)c(N3CCNOCC3)c(F)c2)C(=O)O1`, the MIC amounted to 4 µg/mL (≈ 9.94 µM).

Another assay deals with Staphylococcus aureus. Put plainly: Antibacterial activity against Staphylococcus aureus Smith assessed as growth inhibition by CLSI broth microdilution method. It counts as functional. In short, it runs like this:
as §1
Turning to `O=C1O[C@@H](Cn2ccnn2)CN1c1cc(F)c(N2CCNOCC2)c(F)c1`, the MIC was 2 µg/mL (≈ 5.26 µM).

On to `O=C1O[C@@H](CNc2ccon2)CN1c1cc(F)c(N2CCNOCC2)c(F)c1`, for which the MIC is 1 µg/mL (≈ 2.53 µM).

For the compound `CC(=O)NC[C@H]1CN(c2ccc(N3CCNN(C(=O)CO)CC3)c(F)c2)C(=O)O1`, the MIC was found to be 2 µg/mL (≈ 4.88 µM).

For `CC(=O)NC[C@H]1CN(c2cc(F)c(N3CCNN(C(=O)CO)CC3)c(F)c2)C(=O)O1`, the MIC was found to be 1 µg/mL (≈ 2.34 µM).

On to `CC(=O)NC[C@H]1CN(c2cc(F)c(N3CCON(C(=O)CO)CC3)c(F)c2)C(=O)O1`, for which the MIC stood at 2 µg/mL (≈ 4.67 µM).

For the compound `CC(=O)NC[C@H]1CN(c2cc(F)c(N3CCNOCC3)c(F)c2)C(=O)O1`, the MIC was 1 µg/mL (≈ 2.7 µM).

Regarding `CC(=S)NC[C@H]1CN(c2cc(F)c(N3CCNOCC3)c(F)c2)C(=O)O1`, the MIC worked out at 0.25 µg/mL (≈ 0.647 µM).

As to `COC(=S)NC[C@H]1CN(c2cc(F)c(N3CCNOCC3)c(F)c2)C(=O)O1`, the MIC turned out to be 0.5 µg/mL (≈ 1.24 µM).

For another assay, the system named is Staphylococcus aureus. Briefly: Antibacterial activity against Staphylococcus aureus SR20549 clinical isolate assessed as growth inhibition by CLSI broth microdilution method. It counts as functional. The method, boiled down:
as §1
Take `O=C1O[C@@H](Cn2ccnn2)CN1c1cc(F)c(N2CCNOCC2)c(F)c1`: the MIC was 1 µg/mL (≈ 2.63 µM).

In the case of `O=C1O[C@@H](CNc2ccon2)CN1c1cc(F)c(N2CCNOCC2)c(F)c1`, the MIC stood at 0.5 µg/mL (≈ 1.26 µM).

With `CC(=O)NC[C@H]1CN(c2ccc(N3CCNN(C(=O)CO)CC3)c(F)c2)C(=O)O1`, the MIC amounted to 4 µg/mL (≈ 9.77 µM).

In the case of `CC(=O)NC[C@H]1CN(c2cc(F)c(N3CCNN(C(=O)CO)CC3)c(F)c2)C(=O)O1`, the MIC was found to be 1 µg/mL (≈ 2.34 µM).

With `CC(=O)NC[C@H]1CN(c2cc(F)c(N3CCON(C(=O)CO)CC3)c(F)c2)C(=O)O1`, the MIC is 2 µg/mL (≈ 4.67 µM).

Take `CC(=O)NC[C@H]1CN(c2cc(F)c(N3CCNOCC3)c(F)c2)C(=O)O1`: the MIC was found to be 1 µg/mL (≈ 2.7 µM).

Consider `CC(=S)NC[C@H]1CN(c2cc(F)c(N3CCNOCC3)c(F)c2)C(=O)O1`, for which the MIC stood at 0.25 µg/mL (≈ 0.647 µM).

Regarding `COC(=S)NC[C@H]1CN(c2cc(F)c(N3CCNOCC3)c(F)c2)C(=O)O1`, the MIC stood at 0.25 µg/mL (≈ 0.621 µM).

These data come from ChEMBL document CHEMBL2375276, “Antibacterial oxazolidinone analogues having a N-hydroxyacetyl-substituted seven-membered [1,2,5]triazepane or [1,2,5]oxadiazepane C-ring unit” (Eur J Med Chem, 2013).
